Measurements published in ChEMBL document CHEMBL4229376, “Optimization of the pharmacokinetic properties of potent anti-trypanosomal triazine derivatives” (Eur J Med Chem, 2018).
Calls of active or inactive are those of the source. The calls are words filed in the database; no cut-off is given here.

Experiments:
[1] = tested on: Plasmodium falciparum; experiment: Antiplasmodial activity against chloroquine-resistant Plasmodium falciparum K1 infected in human erythrocytes after 72 hrs by Malstat reagent-based spectrophotometric analysis; type: functional, organism-based; conditions: K1, 72 h
[2] = Drug metabolism in mouse liver microsomes assessed as CYP450 mediated compound […] by measuring parent compound remaining at 5 uM after 15 mins in presence of NADPH by UPLC/MS/ESI analysis; type: ADME; conditions: read-out: Stability
[3] = Drug metabolism in human liver microsomes assessed as UGT mediated compound […] by measuring parent compound remaining at 5 uM after 60 mins in presence of UDPGA by UPLC/MS/ESI analysis; type: ADME; conditions: read-out: Stability
[4] = tested on: Trypanosoma brucei brucei; experiment: Antitrypanosomal activity against Trypanosoma brucei brucei Squib 427 infected in Swiss mouse assessed as mouse survival at 50 mg/kg, po administered as single dose for 5 days and measured on day 14 post infection; type: functional, organism-based
Method in brief: (§1)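 Acute T. b. brucei mouse infection model. Dosing was PO or IP at 10–50 mg/kg, once (SID) or twice (BID) daily for 5 days after infection, with 3 mice per group. […] Read-outs were mean survival time and survivors on day 14 post infection.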

[5] = tested on: Trypanosoma brucei brucei; experiment: Antitrypanosomal activity against Trypanosoma brucei brucei Squib 427 infected in Swiss mouse assessed as mouse survival at 10 mg/kg, ip administered as single dose for 5 days and measured on day 14 post infection; type: functional, organism-based; method in brief: as §1
[6] = tested on: Trypanosoma brucei brucei; experiment: Antitrypanosomal activity against Trypanosoma brucei brucei Squib 427 infected in Swiss mouse assessed as mean survival days at 10 mg/kg, ip administered as single dose for 5 days; type: functional
Method in brief: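 Acute mouse infection model with T. b. brucei. Dosing ran for 5 days after infection, orally or intraperitoneally, once or twice daily. Groups were 3 mice each, with vehicle-treated infected controls. The read-out was mean survival time in days, plus the number of survivors on day 14 post-infection.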

[7] = tested on: Trypanosoma brucei brucei; experiment: Antitrypanosomal activity against Trypanosoma brucei brucei Squib 427 infected in Swiss mouse at 50 mg/kg, po administered as single dose after 24 hrs; type: functional, organism-based; conditions: Squib 427, 24 h
[8] = Drug metabolism in human plasma assessed as parent compound remaining after 15 mins by UPLC/MS/ESI analysis; type: ADME, cell-free; conditions: read-out: Stability
[9] = Drug metabolism in human plasma assessed as parent compound remaining after 60 mins by UPLC/MS/ESI analysis; type: ADME, cell-free; conditions: read-out: Stability
[10] = Protein binding in 10% FBS in Trypanosoma brucei culture medium at 2 uM after 6 hrs by equilibrium dialysis and LC-MS analysis; type: ADME, cell-free, Bos taurus, Serum; conditions: cattle, read-out: PB
[11] = tested on: Trypanosoma brucei brucei; experiment: Antitrypanosomal activity against Trypanosoma brucei brucei Squib 427 assessed as reduction in parasite growth at 7 to 14 times IC50 after 48 hrs resazurin dye-based fluorimetric analysis; type: functional, organism-based
Method in brief: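 In vitro time course of T. b. brucei growth in the presence of compound, with parasite growth expressed as % of control.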

[12] = Drug level in Swiss mouse blood infected with Trypanosoma brucei brucei Squib 427 at 50 mg/kg, po bid for 5 days measured after 2 hrs after last dose by UPLC/MS/ESI analysis; type: ADME, organism-based; conditions: whole blood, read-out: Drug uptake
[13] = Drug level in Swiss mouse blood infected with Trypanosoma brucei brucei Squib 427 at 25 mg/kg, po bid for 5 days measured after 0.5 hrs after last dose by UPLC/MS/ESI analysis; type: ADME, organism-based; conditions: whole blood, read-out: Drug uptake
[14] = Drug level in Swiss mouse blood infected with Trypanosoma brucei brucei Squib 427 at 25 mg/kg, po bid for 5 days measured after 1 hr after last dose by UPLC/MS/ESI analysis; type: ADME, organism-based; conditions: whole blood, read-out: Drug uptake
[15] = Drug level in Swiss mouse blood infected with Trypanosoma brucei brucei Squib 427 at 25 mg/kg, po bid for 5 days measured after 2 hrs after last dose by UPLC/MS/ESI analysis; type: ADME, organism-based; conditions: whole blood, read-out: Drug uptake
[16] = Drug uptake in Swiss mouse blood at 50 mg/kg, po administered as single dose after 0.25 hrs by UPLC/MS/ESI analysis; type: ADME, organism-based; conditions: whole blood, read-out: Drug uptake
Method in brief: (§2)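 Mice were given the compound orally as a single dose of either 25 or 50 mg/kg, one group per dose. Plasma concentrations were followed over time up to 24 h, and the pharmacokinetic parameters were derived from the concentration-time profile.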

[17] = Drug uptake in Swiss mouse blood at 50 mg/kg, po administered as single dose after 0.5 hrs by UPLC/MS/ESI analysis; type: ADME, organism-based; conditions: whole blood, read-out: Drug uptake; method in brief: as §2
[18] = Drug uptake in Swiss mouse blood at 50 mg/kg, po administered as single dose after 2 hrs by UPLC/MS/ESI analysis; type: ADME, organism-based; conditions: whole blood, read-out: Drug uptake; method in brief: as §2
[19] = Tmax in Swiss mouse infected with Trypanosoma brucei brucei Squib 427 at 50 mg/kg, po bid for 5 days after 24 hrs by UPLC/MS/ESI analysis; type: ADME, organism-based; conditions: in vivo
[20] = Half life in Swiss mouse infected with Trypanosoma brucei brucei Squib 427 at 50 mg/kg, po bid for 5 days after 24 hrs by UPLC/MS/ESI analysis; type: ADME, organism-based; conditions: in vivo
[21] = tested on: Mus musculus; experiment: Apparent volume of distribution in Swiss mouse infected with Trypanosoma brucei brucei Squib 427 at 50 mg/kg, po bid for 5 days after 24 hrs by UPLC/MS/ESI analysis; type: ADME, organism-based; conditions: in vivo
[22] = Clearance in Swiss mouse infected with Trypanosoma brucei brucei Squib 427 at 50 mg/kg, po bid for 5 days after 24 hrs by UPLC/MS/ESI analysis; type: ADME, organism-based; conditions: in vivo
[23] = Tmax in Swiss mouse infected with Trypanosoma brucei brucei Squib 427 at 25 mg/kg, po administered as single dose after 24 hrs by UPLC/MS/ESI analysis; type: ADME, organism-based; conditions: in vivo
[24] = Half life in Swiss mouse infected with Trypanosoma brucei brucei Squib 427 at 25 mg/kg, po administered as single dose after 24 hrs by UPLC/MS/ESI analysis; type: ADME, organism-based; conditions: in vivo
[25] = AUC (0 to >4 hrs) in Swiss mouse infected with Trypanosoma brucei brucei Squib 427 at 25 mg/kg, po administered as single dose by UPLC/MS/ESI analysis; type: ADME, organism-based; conditions: in vivo
[26] = tested on: Mus musculus; experiment: Apparent volume of distribution in Swiss mouse infected with Trypanosoma brucei brucei Squib 427 at 25 mg/kg, po administered as single dose after 24 hrs by UPLC/MS/ESI analysis; type: ADME, organism-based; conditions: in vivo
[27] = Clearance in Swiss mouse infected with Trypanosoma brucei brucei Squib 427 at 25 mg/kg, po administered as single dose after 24 hrs by UPLC/MS/ESI analysis; type: ADME, organism-based; conditions: in vivo
[28] = Tmax in Swiss mouse at 25 mg/kg, po administered as single dose after 24 hrs by UPLC/MS/ESI analysis; type: ADME, organism-based; conditions: in vivo; method in brief: as §2
[29] = Cmax in Swiss mouse at 25 mg/kg, po administered as single dose after 24 hrs by UPLC/MS/ESI analysis; type: ADME, organism-based; set-up: dose 25 mg/kg, route oral; conditions: in vivo
Method in brief: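 Mice in groups received one oral dose of 25 or 50 mg/kg. Plasma concentrations were followed over time up to 24 h, and PK parameters including T1/2 were derived from the concentration–time profile.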

[30] = Half life in Swiss mouse at 25 mg/kg, po administered as single dose after 24 hrs by UPLC/MS/ESI analysis; type: ADME, organism-based; conditions: in vivo; method in brief: as §2
[31] = Protein binding in mouse plasma assessed as drug recovery at 10 uM after 6 hrs by equilibrium dialysis and LC-MS analysis; type: ADME, cell-free; conditions: read-out: Drug recovery
[32] = Protein binding in 10% FBS in Trypanosoma brucei culture medium assessed as drug recovery at 2 uM after 6 hrs by equilibrium dialysis and LC-MS analysis; type: ADME, cell-free, Bos taurus, Serum; conditions: cattle, read-out: Drug recovery
[33] = Protein binding in 10% FBS in Trypanosoma brucei culture medium assessed as drug recovery at 10 uM after 6 hrs by equilibrium dialysis and LC-MS analysis; type: ADME, cell-free, Bos taurus, Serum; conditions: cattle, read-out: Drug recovery

`Nc1nc(Nc2ccc(F)cc2)nc(Oc2ccc(F)cc2)n1` gave an IC50 [1] greater than 64000 nM, a remaining at 0.25 h, 5 µM [2] of 76% and a remaining at 1 h, 5 µM [3] of 96%. The Activity [4] was “inactive”, the Activity [5] was “inactive” and the MST [6] was 7 days. For the same molecule, the IC50 [7] was 630 nM, the remaining at 0.25 h [8] was 80% and the remaining at 1 h [9] was 88%. For the same molecule, the fraction unbound at 6 h, 2 µM [10] was 0.5 to 0.51, the Activity [11] was “inactive” and the concentration at 2 h [12] was 2840 ng/mL. For the same molecule, the concentration at 0.5 h [13] was 2090 ng/mL, the concentration at 1 h [14] was 2410 ng/mL and the concentration at 2 h [15] was 1100 ng/mL. For the same molecule, the concentration at 0.25 h [16] was 1320 ng/mL, the concentration at 0.5 h [17] was 1780 ng/mL and the concentration at 2 h [18] was 1630 ng/mL. It also gave a Tmax [19] of 1.3 h, a half-life [20] of 1.33 h and a Vz [21] of 10.9 L. It also gave a CL/F [22] of 89.9 mL/min, a Tmax [23] of 0.8 h and a half-life [24] of 0.85 h. It also gave an AUC at 4 h [25] of 4710 ng·h/mL, a Vz [26] of 13 L and a CL/F [27] of 176 mL/min. The Tmax [28] was 2.3 h, the Cmax [29] was 1180 ng/mL and the half-life [30] was 4.14 h. It also gave a recovery at 6 h, 10 µM [31] of 75.4%, a recovery at 6 h, 2 µM [32] of 96.1% and a recovery at 6 h, 10 µM [33] of 71.1%.
